Kir21 block: inhibitors of mouse Kir2.1 inward-rectifier potassium channel | AID 1672, 2009 | B-score at 10 µM | 0.85% of 310,000 active | Inward rectifier potassium channel 2 (Mus musculus), P35561 | HEK293-Kir2.1, FluxOR thallium flux fluorescence; hits give low values;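 active = fluorescence ratio B-score at or below minus 3 SD of library scores, with starting-brightness B-score within 2 SD, cut at about -4.2 in these data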;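 also: channel flux triggered by added potassium and thallium sulfate stimulus; B-score of peak minus minimum fluorescence over baseline after thallium stimulus; more negative B-score means stronger Kir2.1 block with less thallium influx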
ANO1 activ: TMEM16A chloride channel activators or potentiators, primary screen, cell-based, HTS; HEK293 TMEM16A/YFP-H148Q/I152L, iodide quench fluorescence; hits give low values; AID 623877, 2012; 0.3% of 340,000 active; B-score at 10 µM;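 active = fluorescence-ratio B-score plate-corrected deviation score at least 3 library SD below zero, with starting fluorescence score within 5 deviations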;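 also: channel opened by trigger with iodide after compound preincubation; score built on the fluorescence ratio of max minus min over baseline; more negative score means more quench and so TMEM16A activation or potentiation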
Target sequence (Q8BHY3 whole entry, looked up): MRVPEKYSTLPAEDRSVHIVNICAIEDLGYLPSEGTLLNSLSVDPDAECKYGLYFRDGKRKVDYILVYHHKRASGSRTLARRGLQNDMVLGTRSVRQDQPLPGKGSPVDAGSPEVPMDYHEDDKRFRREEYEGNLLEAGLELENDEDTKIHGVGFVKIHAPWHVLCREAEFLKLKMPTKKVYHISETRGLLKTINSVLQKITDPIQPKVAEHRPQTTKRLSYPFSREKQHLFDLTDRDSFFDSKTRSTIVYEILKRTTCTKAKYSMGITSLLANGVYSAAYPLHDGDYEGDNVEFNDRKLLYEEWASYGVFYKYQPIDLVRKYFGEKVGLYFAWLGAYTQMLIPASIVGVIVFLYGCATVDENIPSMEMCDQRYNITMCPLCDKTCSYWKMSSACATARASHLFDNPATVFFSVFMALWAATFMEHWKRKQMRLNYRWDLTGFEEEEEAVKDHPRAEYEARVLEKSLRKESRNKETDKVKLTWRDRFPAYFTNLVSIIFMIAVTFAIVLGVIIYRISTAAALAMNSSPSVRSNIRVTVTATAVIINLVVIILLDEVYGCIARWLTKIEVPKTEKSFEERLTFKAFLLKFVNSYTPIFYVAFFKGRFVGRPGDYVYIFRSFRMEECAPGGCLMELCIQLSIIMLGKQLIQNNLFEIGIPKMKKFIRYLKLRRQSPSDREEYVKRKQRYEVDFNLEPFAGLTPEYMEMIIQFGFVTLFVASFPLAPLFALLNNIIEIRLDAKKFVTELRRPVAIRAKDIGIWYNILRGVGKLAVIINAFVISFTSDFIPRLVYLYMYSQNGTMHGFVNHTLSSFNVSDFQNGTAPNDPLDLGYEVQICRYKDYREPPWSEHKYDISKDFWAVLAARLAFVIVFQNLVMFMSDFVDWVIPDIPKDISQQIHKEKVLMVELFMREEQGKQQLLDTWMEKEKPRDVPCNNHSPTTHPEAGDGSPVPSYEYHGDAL
SR-BI DiI inh: inhibitors of SR-BI mediated HDL lipid uptake, primary screen, ldlA[mSR-BI] cells, fluorescence, single point; Scavenger receptor class B member 1 (Mus musculus), Q61009; ldlA[mSR-BI] CHO cells, DiI-HDL uptake fluorescence, 3 h; inhibition, % at 12.5 µM; 0.96% of 320,000 active; AID 488896, 2010;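 active = mean replicate inhibition of at least 70% and a set share of replicates each scoring 70 or more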;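 also: 0% = median of neutral control wells and 100% = median of positive control wells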
TMEM16A inh: TMEM16A chloride channel inhibitors, primary screen, cell-based, HTS; Anoctamin-1 (Mus musculus), Q8BHY3; HEK293 TMEM16A/YFP iodide influx fluorescence, ionomycin; normalized B-score (activity score, 25-100; higher = stronger inhibition) at 10 µM; 1.2% of 310,000 active; AID 588511, 2011;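 active = ratio plate-corrected score three or more library SD toward inhibition, starting fluorescence score within five deviations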;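 also: score derived from kinetic fluorescence span divided by baseline fluorescence per well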
SR-BI uptake up: activators of SR-BI mediated DiI-HDL uptake, primary screen, ldlA[mSR-BI] CHO cells, DiI fluorescence; activation, % at 12.5 µM; 0.096% of 320,000 active; AID 504775, 2011; 3 h; 100 = double the neutral-control signal;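 active = mean replicate activation of at least 60% and every replicate at or above 60%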;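 also: 0% = median plate neutral-control signal and 100% = twice that signal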
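Assay system: CHO ldlA[mSR-BI] cells, LDL receptor-null, SR-BI overexpressing; medium: Ham's F12 with 0.5% BSA, HEPES 25 mM, pH 7.4; also added: DiI-HDL 10 µg/mL; timing: 3 h uptake period with compound, 37 °C; signal: DiI fluorescence, bottom read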
FID counter: compounds displacing fluorescent DNA intercalator, primary screen, artefact control for HCV NS3 helicase inhibitor project, biochemical, FID fluorescence. DNA fluorescent intercalator displacement. inhibition, % at 7.9 µM. 0.17% of 290,000 active. AID 1845, 2009; in the data active = inhibition above about 37%;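 also: 0% = vehicle and 100% = reference compound; higher means more ethidium bromide displaced from hairpin DNA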
Starred values were filed as active, the others as inactive; i = inactive; . = not tested or not shown. Shown are actives, neighbours in structure and some others; about 3% of the full set was active somewhere.

SMILES	Kir21 block	ANO1 activ	SR-BI DiI inh	TMEM16A inh	SR-BI uptake up	FID counter
O=C(Oc1ccc(C(=S)N2CCOCC2)cc1)c1ccccc1[N+](=O)[O-]	-0.01	i	1	i	-1	-8
COc1cc(N/C=C(\C(C)=O)c2ccccc2)cc(OC)c1	.	-5.4*	21	i	-21	-13
CN1CCCC1CCNS(=O)(=O)c1ccc(Br)cc1 (stereo unspecified)	-0.82	i	8	i	-8	5
C#CCOCCOCCOCCNc1nc(N2CCN(C(=O)[C@H](CCCCN)n3cc([C@@H](N)CC(C)C)nn3)CC2)nc(N2CCN(C(=O)[C@H](CCCCN)n3cc([C@@H](N)CC(C)C)nn3)CC2)n1	-0.33	i	-15	i	15	58*
OCC1(CCc2ccccc2)CCN(Cc2cc(F)ccc2-n2cccn2)CC1	-3.2	i	.	i	.	18
COc1cccc(CN(C)C(=O)CNC(=O)c2ccc(-c3ccccc3)cc2)c1OC	-0.28	i	44	100*	-44	-41
O=C(Nc1ncccc1O)c1c(O)c2ccccc2[nH]c1=O	-0.9	i	.	i	.	-4
COC(=O)C1=C(N)c2ccccc2C1(C#N)c1ccccc1 (stereo unspecified)	-1.1	-10*	-3	i	3	-6
CCCn1c(SCC(=O)Nc2ccccc2OC)nnc1-c1ccco1	-0.91	i	13	i	-13	-33
O=C(Cn1cccc1C(=O)c1ccccc1)NCCC1=CCCCC1	-6.8*	i	7	i	-7	-34
O=C(Cc1cccc(NC(=O)C2CCCN(C(=O)CCc3ccccc3)C2)c1)Nc1ccc(C(=O)N2CCCCC2)cc1 (stereo unspecified)	.	.	63	.	-63	.
Cc1cccc(N=NC(=S)NNc2cccc(C)c2)c1	.	i	7	.	-7	.
Cc1cc(OCC(=O)Nc2ccc(N3CCCC3)cc2)cc(C)c1Cl	-0.02	i	87*	i	-87	6
O=C(CN1CCCC1)Nc1ccccc1Sc1ccccc1	-4.2*	i	-8	i	8	0
Cn1cccc1C(=O)NCc1ccccn1	.	i	-23	.	23	.
Cc1cccc(/C=N\NC(=O)c2ccc(Cl)cc2)c1O	1.4	i	141*	i	-141	-1
CCn1cc(C(=O)NCCCOC)c(=O)c2cc(S(=O)(=O)N(C)C)ccc21	-0.7	i	-17	i	17	-7
CN(C(=O)COC(=O)c1ccccc1Nc1ccccc1)C1CCS(=O)(=O)C1 (stereo unspecified)	-1.6	i	46	i	-46	-13
C/C(=N\N1C(=O)c2ccccc2NC1c1ccco1)c1ccccc1O (stereo unspecified)	2.6	i	-86	i	86*	-2
CCC(C)Nc1nc2ccccc2n2c(C)nnc12 (stereo unspecified)	-0.62	i	-19	i	19	-12
Cc1nnc(SC(C)C(=O)Nc2ncc(Cl)cc2Cl)n1Cc1ccccc1 (stereo unspecified)	-0.72	-20*	19	i	-19	-14
CCCCn1c(SCC(=O)c2ccc3c(c2)OCCO3)nnc1-c1ccoc1C	-5*	i	29	i	-29	-6
Cc1c(Cl)cccc1NC(=S)NC(=O)c1cncc(Br)c1	0.75	i	24	i	-24	.
Cc1ccc(-c2nn(-c3ccc(F)cc3)cc2C(=O)N2CCN(C3CCS(=O)(=O)C3)CC2)cc1 (stereo unspecified)	.	-37*	7	.	-7	.
CC(NC(=O)Cc1ccsc1)c1ccc(F)cc1 (stereo unspecified)	0.11	i	.	i	.	-2
SMILES	Kir21 block	ANO1 activ	SR-BI DiI inh	TMEM16A inh	SR-BI uptake up	FID counter
CCCn1cc(CN2CCC(n3nccc3NC(=O)C(OC)c3ccccc3)CC2)c(C)n1 (stereo unspecified)	-0.07	i	-5	i	5	6
Cc1ccccc1-c1cccc([C@@H]2C[C@H]3[C@H](CON3C)CN2C(=O)CCc2ccccc2)c1	.	.	-9	.	9	.
CC(NCC(=O)NCC(=O)Nc1ccc(F)cc1)c1cccc(C(F)(F)F)c1 (stereo unspecified)	.	i	3	.	-3	.
Cc1cc(=O)oc2cc(OCc3cc4c(cc3Cl)OCO4)ccc12	0.11	i	83*	i	-83	3
OC(COc1ccc(F)cc1Cl)CN1CCC(Cc2ccccc2)CC1 (stereo unspecified)	-3.4	i	.	i	.	39*
CCN1C(=O)/C(=C2/C(=O)N3c4c(cc(OC(C)=O)cc42)C(C)=CC3(C)C)SC1=S	-0.01	i	86*	i	-86	-3
Cc1cc(OCC(=O)OCC(=O)N2c3ccccc3NC(=O)C2(C)C)ccc1Cl	.	i	-15	.	15	.
O=C(COC(=O)c1cc([N+](=O)[O-])ccc1N1CCOCC1)c1ccc(Br)cc1	1.4	i	79*	i	-79	.
Cn1cccc1/C=C(\C#N)C(N)=S	1.1	i	-19	i	19	0
CN(C)CC/C=C1/c2cc(F)ccc2Sc2ccc(Cl)cc21	-8.5*	i	16	i	-16	.
NC(=O)c1cc(Cl)ccc1OCC(=O)NC1CC1	.	i	-11	.	11	.
COc1ccc(NS(=O)(=O)c2ccc(C(=O)N3CCC(C)CC3)cc2)cc1	.	i	11	.	-11	.
COc1ccc(OCCOC(=O)c2cc(S(=O)(=O)N3CCOCC3)c(Cl)cc2Cl)cc1	-1.7	i	10	i	-10	.
O=C(O)/C=C/C(=O)Nc1ccc2nccnc2c1	-1.7	i	-5	25*	5	-1
O=C(Nc1ccccc1)Nc1ccc2nnsc2c1	0.43	i	27	100*	-27	5
O=C(Nc1nnc(SCCN2CCOCC2)s1)C1CC(=O)N(c2ccc(F)cc2)C1 (stereo unspecified)	-1.1	i	3	i	-3	-26
Cc1cc(Cl)c(S(=O)(=O)N2CCN(c3ccc(F)cc3)CC2)cc1OCC(=O)NC1CCCCC1	-0.77	i	28	25*	-28	-6
Cc1oc(-c2ccccc2)nc1Cn1cccc1C1=NC(c2ccccc2)CO1 (stereo unspecified)	-1	i	14	i	-14	0
O=C(CSc1ccc(Cl)cc1)N1N=CCC1c1ccccc1 (stereo unspecified)	-6.1*	i	7	i	-7	-25
O=C(Cn1nnc(-c2cccs2)n1)N1CCOCC1	0.16	i	-68	i	68*	0

Assay outcomes from PubChem.
